# rRNA inh HTS = reduced GFP signal of wild-type E. coli, primary screen, bacterial rRNA inhibitor project, GFP/RFP fluorescence, OD600, single point; GFP signal change (wild-type ribosome), % (no concentration beside the values); hit rate 1.6% among 350,000; E. coli WT GFP vs humanized-ribosome RFP mutants, 24 h; active compounds read low; DMSO median 0, no signal -100;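 active = significant combined selectivity score with lowered wild-type GFP, culture density cut under 30%, mutant RFP and density less affected; inactive = any of these conditions unmet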
# S100A4 MyoIIA = inhibitors of S100A4-myosin IIA peptide binding, primary screen, biochemical, fluorescence polarization, TAMRA-MyoIIA peptide. Protein S100-A4 (Homo sapiens), P26447. inhibition, % at 10.7 µM. hit rate 0.14% among 360,000. AID 652163, 2013;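 active = mean inhibition of at least 70% across replicates, with every replicate also reaching that level; inconclusive = mean inhibition reaches 70% but some replicates fall short; inactive = mean inhibition below 70%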
# Target sequence (P26447 whole entry, looked up): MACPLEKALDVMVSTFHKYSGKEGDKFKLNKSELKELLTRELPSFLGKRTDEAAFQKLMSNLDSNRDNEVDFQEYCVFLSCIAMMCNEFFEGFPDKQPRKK
#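 Test system: S100A4 monomer protein; Medium: HEPES pH 7.2 with CaCl2, KCl, NaCl, DTT, Triton; Probe or stimulus: TAMRA-labelled myosin IIA heavy-chain peptide probe, 5 nM; Doses: one dose per compound; Times: polarization read 5 min after assay mix addition, stable 5–60 min; Benchmarks: neutral control DMSO, positive control TFP.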
# Cneo AK release = Cryptococcus neoformans cell lysis inducers, primary screen, AK release luminescence, single concentration; C. neoformans lysis, adenylate kinase release luminescence, 4 h; normalised: neutral wells 0, clomiphene wells 100; lysis activity, % at 15 µM; hit rate 0.2% among 360,000;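 active = mean lysis activity across replicates of at least 80%, whatever share of replicates individually reach that level; inactive = mean lysis activity below 80%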
#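 Test system: log-phase Cryptococcus neoformans yeast cells; Quantity: yeast cell density of 5 × 10^6 cells/mL; Buffer or medium: YPD; Doses: single compound concentration per well; Timing: 4 h at 37 °C static, read 1 h later; Measured by: AK luminescence; Read-out basis: lysis from increased AK signal; Control set: Clomiphene as positive control.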
# AF4-AF9 inh = inhibitors of AF4 peptide binding to AF9, primary screen, biochemical, AlphaScreen, biotin-AF4 peptide, FLAG-AF9, single point; inhibition, % at 10 µM; hit rate 0.47% among 350,000;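 active = every replicate reaching a set inhibition limit, whatever the replicate mean, cut at about 25% in these data; inconclusive = mean inhibition reaches that limit but some replicates miss it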;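 note: 0% = plate neutral control median and 100% = total signal loss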
# Target sequence (P42568 whole entry, looked up): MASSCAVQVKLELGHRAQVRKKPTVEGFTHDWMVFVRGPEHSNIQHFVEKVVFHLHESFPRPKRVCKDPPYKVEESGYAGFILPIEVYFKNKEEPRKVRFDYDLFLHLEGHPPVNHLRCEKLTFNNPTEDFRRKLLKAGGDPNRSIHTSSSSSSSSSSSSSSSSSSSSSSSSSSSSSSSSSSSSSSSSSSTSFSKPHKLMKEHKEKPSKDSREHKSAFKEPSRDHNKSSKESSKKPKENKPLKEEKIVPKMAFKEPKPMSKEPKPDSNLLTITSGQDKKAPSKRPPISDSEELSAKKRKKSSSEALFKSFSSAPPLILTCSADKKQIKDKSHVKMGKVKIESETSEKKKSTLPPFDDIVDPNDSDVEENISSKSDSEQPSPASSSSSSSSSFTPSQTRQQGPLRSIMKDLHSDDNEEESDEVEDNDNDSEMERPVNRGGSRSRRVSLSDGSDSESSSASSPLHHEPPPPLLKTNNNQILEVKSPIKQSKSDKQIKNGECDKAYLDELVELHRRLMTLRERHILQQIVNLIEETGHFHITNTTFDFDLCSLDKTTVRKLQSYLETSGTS
# DENV2 CPE rescue = inhibitors of DENV2 cytopathic effect, primary screen, cell-based, plate reader, single concentration; hit rate 1.7% among 350,000; CPE inhibition, % at 9.99 µM; AID 651640, 2012; DENV2-infected cells, cytopathic effect rescue; in the data active = CPE inhibition above about 20%, passing the limit was not always enough; inconclusive = no clear call, values can overlap the other calls; tested in BHK-21 cells;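 note: 0% = median of neutral control wells and 100% = median of positive control wells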
# PfHsp90 yeast 2 = growth inhibition of PfHsp90-expressing yeast, primary screen, antimalarial PfHsp90 inhibitor project, S. cerevisiae, BacTiter-Glo luminescence, single point, set 2; BacTiter-Glo ATP, 48 h; yeast lacking PDR1 and PDR3 efflux regulators; inhibition, % at 9.4 µM; hit rate 0.32% among 310,000; AID 504621, 2011;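 active = every replicate shows inhibition above about 80%, whatever the replicate mean, limit read from the data; inconclusive = mean inhibition reaches the set limit but some replicate falls short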;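 note: 0% = DMSO neutral controls and 100% = 20 µM radicicol positive controls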
# * hit, by the source's call; ? = inconclusive; · = not tested or not shown; ! = a repeat was not active. Compounds with a hit are over-represented: about 3.2% of the library has one in this group of screens.
SMILES,rRNA inh HTS,S100A4 MyoIIA,Cneo AK release,AF4-AF9 inh,DENV2 CPE rescue,PfHsp90 yeast 2
CC(C)[C@@H](C)NC(=O)N(C)C[C@H]1OCc2ccccc2-c2ccccc2C(=O)N([C@@H](C)CO)C[C@H]1C,2,-1,-3,-4,0,·
O=C([C@@H]1[C@@H](CO)[C@@H]2Cn3c(ccc(-c4ccccc4)c3=O)[C@H]1N2)N1CCCCC1,-3,10,54,-1,?,·
C[C@@H]1CN([C@H](C)CO)C(=O)c2cc(NC(=O)Cc3ccccc3)ccc2O[C@@H](C)CCCCO[C@@H]1CN(C)C(=O)c1ccccc1,-3,11,-2,-3,-7,·
O=C(C[C@@H]1CC[C@H]2[C@@H](COC[C@@H](O)CN2C(=O)c2ccccc2)O1)Nc1ccc(-c2ccccc2)cc1,-17,5,-5,2,48*,·
CCCCn1c(NC(=O)c2ccccc2Cl)c(C#N)c2nc3ccccc3nc21,·,·,0,·,·,78*
O=C(C1CCCC1)N1CCC(CC2CC(c3cccc(Br)c3)=NO2)(C(=O)NCC2CCCCC2)CC1 (configuration not stated),-10,2,3,2,53*,-7
Nc1nc(-c2ccccc2)c(CCCOc2ccc(NC(=O)CBr)cc2)c(=O)[nH]1,·,-9,10,-2,24*,3
Oc1ccccc1-c1nc(NC2CCCC2)c2ccccc2n1,11,0,1,3,-3,115*
COc1ccc(NC(=O)Nc2ccc3c(c2)C(=O)N([C@H](C)CO)C[C@H](C)[C@H](CN(C)S(=O)(=O)c2cn(C)cn2)O3)cc1,0,-1,-3,-1,9,·
CC=Cc1ccc2n(c1=O)C[C@@H]1[C@@H](CO)[C@H](C(=O)N3CCCCC3)N(Cc3ccccc3OC)[C@H]21 (mixture of isomers),-4,-3,0,-13,8,·
COc1ccc(C(=O)NC(=S)Nc2ccc(CN3CCOCC3)cc2)cc1Br,-22*,1,15,5,-4,2
COCCNC(=O)C[C@H]1C[C@@H]2c3cc(NC(=O)Nc4ccc(F)cc4)ccc3O[C@@H]2[C@@H](CO)O1,2,·,-5,·,1,·
COCC(=O)N1[C@H](C#N)[C@H](c2ccccc2-c2cccc(F)c2)[C@H]1CO,2,5,·,-2,-4,·
COc1cccc(CNC(=O)C[C@@H]2C=C[C@H](NC(=O)C3CCC3)[C@@H](CO)O2)c1,2,·,·,-6,·,·
CNC(=O)c1c(NC(=O)c2ccc(S(=O)(=O)N(C)c3ccccc3)cc2)sc2c1CCN(C(C)C)C2,-5,5,·,1,96*,·
Cc1ccc(S(=O)(=O)NC(=O)C2(C)CCN2C(=O)Cc2ccc(-c3ccccc3)cc2)cc1 (configuration not stated),-34*,1,-3,-2,-2,·
C[C@@H]1CN([C@@H](C)CO)C(=O)c2cc(NC(=O)Cc3ccccc3)ccc2O[C@@H](C)CCCCO[C@@H]1CN(C)CC1CCCCC1,2,12,54,-2,26*,·
Cc1cc(N2C(=O)C(O)=C(C(=O)c3ccc(C)o3)C2c2cccc(Cl)c2)no1 (configuration not stated),-14,-5,5,1,-6,·
C[C@@H]1CN([C@@H](C)CO)C(=O)c2cc(NC(=O)CCCCCC(=O)Nc3ccccc3N)ccc2O[C@@H]1CN(C)C,0,-1,·,4,-1,·
CCCCC1=CC2=CC(=O)C(C)(OC(=O)CC)C(=O)C2=CN1c1cccc(C#N)c1 (configuration not stated),-16,1,-2,-5,26*,·
Cc1ccc(C=Nc2ccc(N(C)C)cc2)o1,3,-6,-2,59*,·,5
COc1ccc(NC(=O)N(C)C[C@@H]2Oc3ncc(C#CCC(C)C)cc3C(=O)N([C@H](C)CO)C[C@H]2C)cc1,-1,1,-2,-12,?,·
C[C@@H]1CCCCO[C@@H](CN(C)C(=O)Nc2ccc(C(F)(F)F)cc2)[C@@H](C)CN([C@H](C)CO)C(=O)c2cc(NS(=O)(=O)c3ccccc3)ccc2O1,5,0,1,-4,21*,·
Cc1noc(C)c1NC(=O)N(C)C[C@@H]1OCCCC[C@H](C)Oc2ccc(NS(=O)(=O)c3ccc(Cl)cc3)cc2C(=O)N([C@@H](C)CO)C[C@H]1C,-4,-9,3,-14,-6,·
CCOC(=O)C1CCCN(C(=O)c2ccc3oc(CCc4ccccc4)nc3c2)C1 (configuration not stated),-29*,-2,-4,-2,-7,0
SMILES,rRNA inh HTS,S100A4 MyoIIA,Cneo AK release,AF4-AF9 inh,DENV2 CPE rescue,PfHsp90 yeast 2
C[C@H]1CN([C@@H](C)CO)C(=O)c2cc(NS(=O)(=O)c3ccccc3)ccc2O[C@H]1CN(C)CC1CC1,-1,10,-59,0,-1,·
C[C@@H](NC(=O)C[C@H]1C[C@@H]2c3cc(NC(=O)NC4CCCC4)ccc3O[C@@H]2[C@@H](CO)O1)c1ccccc1,-7,0,3,2,1,·
C[C@@H]1CN([C@@H](C)CO)C(=O)CCCn2nncc2CO[C@H]1CN(C)Cc1cccc(C(F)(F)F)c1,-5,-1,120*!,-4,-4,·
CCOc1ccc(CC(=O)Nc2cccc(-c3ccc4nnc(C)n4n3)c2)cc1,-34*,-2,-3,2,5,-8
C[C@H]1CN([C@@H](C)CO)C(=O)c2cccc(NC(=O)c3cnccn3)c2O[C@H]1CN(C)Cc1ccc(Cl)c(Cl)c1,-11,0,-4,3,23*,·
COc1ccc(NC(=O)N(C)C[C@H]2OCCCC[C@H](C)Oc3ccc(NC(=O)CCC(F)(F)F)cc3C(=O)N([C@@H](C)CO)C[C@@H]2C)cc1,-4,6,0,2,-6,·
O=S(=O)(NCCC1CC1(Cl)Cl)c1ccc(Cl)cc1 (configuration not stated),-48*,8,·,·,-4,-2
CCN(C[C@H]1N[C@@](C)(C(=O)OC)[C@H]2C(=O)N(C)C(=O)[C@@H]12)S(=O)(=O)c1ccc(-c2ccccc2)cc1,-11,1,3,-1,20*,1
CCCC#Cc1cnc2c(c1)C(=O)N([C@H](C)CO)C[C@@H](C)[C@@H](CN(C)C(=O)Nc1ccc(OC)cc1)O2,3,-25,-1,0,0,·
CCCNC(=O)N1CC2(C1)[C@H](c1ccccc1)[C@@H](CO)N2C(=O)C1CCCCC1,-1,0,·,-2,7,·
CCN(CC)CCN(C(=O)C1CCCCC1)c1nc2cc3c(cc2s1)OCO3,-18*,-10,13,18,7,-1
C#CCN(Cc1ccco1)C(=O)c1nnc2c3ccccc3n(S(=O)(=O)c3ccc(C)cc3)c2n1,1,0,·,1,25*,·
CCN(c1ccccc1)S(=O)(=O)c1cccc(C(=O)NCC(c2ccc(F)cc2)N2CCOCC2)c1 (configuration not stated),-25*,-1,0,17,-2,-27

# From PubChem
